Assay results taken from ChEMBL document CHEMBL1138047, “Synthesis and biological evaluation of 2-amino-3-(3',4',5'-trimethoxybenzoyl)-5-aryl thiophenes as a new class of potent antitubulin agents” (J Med Chem, 2006).
Calls of active or inactive are those of the source. The calls are words filed in the database; no cut-off is given here.

How the values were obtained:
L1210 = test: Antiproliferative activity against mouse L1210 cell line; assay type: functional, cell-based
Outline: (§1)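 Exponentially growing cells in RPMI 1640 with 10% fetal calf serum, 2 mM L-glutamine, […], penicillin/streptomycin were exposed to increasing drug concentrations (DMSO stock 1 mg/mL, final DMSO ≤0.01%, matched DMSO controls). Cells counted by Coulter counter after 48 h. IC50 = concentration giving 50% inhibition versus untreated controls. Duplicate cultures per concentration, ≥3 independent experiments, mean ± SE.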

K562 [1] = test: Antiproliferative activity against human K562 cell line; assay type: functional, cell-based; outline: as §1
Tubulin = Tubulin (Bos taurus, UniProt Q6B856+Q862L2+Q862F3); test: Inhibition of tubulin polymerization in bovine brain by tubulin assembly assay
Outline: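 Purified bovine brain tubulin (10 µM) in glutamate buffer was preincubated with a concentration range of compound at 30 °C, then cooled to 0 °C. GTP was added, the mixture rewarmed to 30 °C and assembly followed by turbidity.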

Tubulin (Bos taurus) = test: Inhibition of [3H]colchicine binding to tubulin at 1 uM
K562 [2] = test: Cell cycle arrest in K562 cells at sub-G1 phase cell; assay type: functional, cell-based; conditions: Homo sapiens
Outline: (§2)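 K562 cells cultured with compound at 3 or 10 nM, or at levels giving 50% and 75% growth inhibition, versus untreated cells. Cells (1 × 10⁶) stained with propidium iodide for 30 min. Sub-G1 (DNA-breakage) fraction measured by flow cytometry.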

K562 [3] = test: Induction of apoptosis in K562 cell line; assay type: functional, Homo sapiens
K562 [4] = test: Cell cycle arrest in K562 cells at G2/M phase; assay type: functional, cell-based; conditions: Homo sapiens
Outline: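 K562 cells cultured 24 h with compound at concentrations giving 25%, 50% and 75% growth inhibition, or without compound. Cells (1 × 10⁶) stained with propidium iodide for 30 min and analysed by flow cytometry for G1, S, G2/M and sub-G1 fractions. DMSO vehicle.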

K562 [5] = test: Cell cycle arrest in K562 cells at sub-G1 phase cell at 10 nM; assay type: functional, cell-based; conditions: Homo sapiens; outline: as §2
K562 [6] = test: Cell cycle arrest in K562 cells at sub-G1 phase cell at 3 nM; assay type: functional, cell-based; conditions: Homo sapiens; outline: as §2

COc1cc(C(=O)c2c(N)sc(C)c2C)cc(OC)c1OC
IC50 (L1210): 3900 nM | IC50 (K562 [1]): 790 nM

COc1ccc(-c2cc(C(=O)c3cc(OC)c(OC)c(OC)c3)c(N)s2)cc1
IC50 (Tubulin): 1700 nM | IC50 (L1210): 6.52 nM | IC50 (K562 [1]): 4.47 nM | inhibition (Tubulin (Bos taurus)): 64%

COc1cc(C(=O)c2cc(-c3ccc(Cl)c(Cl)c3)sc2N)cc(OC)c1OC
IC50 (L1210): 337 nM | IC50 (K562 [1]): 362 nM

COc1cc(C(=O)c2cc(I)sc2N)cc(OC)c1OC
IC50 (L1210): 1150 nM | IC50 (K562 [1]): 342 nM

CCc1cc(C(=O)c2cc(OC)c(OC)c(OC)c2)c(N)s1
IC50 (L1210): > 10000 nM | IC50 (K562 [1]): 9000 nM

COc1ccc(C(=O)c2cc(-c3ccccc3)sc2N)cc1
IC50 (L1210): > 10000 nM | IC50 (K562 [1]): 4670 nM

COc1cc(C(=O)c2cc(-c3ccc(F)cc3)sc2N)cc(OC)c1OC
Activity (K562 [2]): Active | IC50 (Tubulin): 1100 nM | Activity (K562 [3]): 64.5% | IC50 (L1210): 2.15 nM | IC50 (K562 [1]): 2.82 nM | inhibition (Tubulin (Bos taurus)): 82% | Activity (K562 [4]): Dose-dependent effect

COc1cc(C(=O)c2c(N)sc(-c3ccccc3)c2-c2ccccc2)cc(OC)c1OC
IC50 (L1210): 6950 nM | IC50 (K562 [1]): 8500 nM

COc1cc(C(=O)c2cc(-c3ccc(C(F)(F)F)cc3)sc2N)cc(OC)c1OC
IC50 (L1210): 73.7 nM | IC50 (K562 [1]): 70.3 nM

COc1cc(C(=O)c2cc(-c3ccc(OC)c(OC)c3OC)sc2N)cc(OC)c1OC
IC50 (L1210): 1650 nM | IC50 (K562 [1]): 1100 nM

COc1cccc(-c2cc(C(=O)c3cc(OC)c(OC)c(OC)c3)c(N)s2)c1
IC50 (Tubulin): 1700 nM | IC50 (L1210): 20.8 nM | IC50 (K562 [1]): 10.1 nM | inhibition (Tubulin (Bos taurus)): 58%

COc1cc(C(=O)c2c(N)sc(-c3ccccc3)c2C)cc(OC)c1OC
IC50 (Tubulin): 2200 nM | IC50 (L1210): 18.2 nM | IC50 (K562 [1]): 6.42 nM | inhibition (Tubulin (Bos taurus)): 37%

COc1cc(C(=O)c2c(C)csc2N)cc(OC)c1OC
IC50 (L1210): 262 nM | IC50 (K562 [1]): 219 nM

COc1ccc(/C=C\c2cc(OC)c(OC)c(OC)c2)cc1O [COMBRETASTATIN A4]
IC50 (L1210): 8.3 nM | IC50 (K562 [1]): 3.6 nM

COc1cc(C(=O)c2cc(-c3ccc(C)cc3)sc2N)cc(OC)c1OC
Activity (K562 [2]): Active | IC50 (Tubulin): 1100 nM | Activity (K562 [3]): 20.5% | IC50 (L1210): 3.52 nM | IC50 (K562 [1]): 4.72 nM | inhibition (Tubulin (Bos taurus)): 71%

COc1ccc(C(=O)c2cc(-c3ccccc3)sc2N)cc1OC
IC50 (L1210): 537 nM | IC50 (K562 [1]): 85.5 nM

COc1cc(C(=O)c2cc(-c3ccccc3)sc2N)cc(OC)c1OC
Activity (K562 [5]): Active | Activity (K562 [2]): Active | IC50 (Tubulin): 1900 nM | Activity (K562 [3]): 87.5% | IC50 (L1210): 2.52 nM | Activity (K562 [6]): Active | IC50 (K562 [1]): 3.75 nM | inhibition (Tubulin (Bos taurus)): 60%

CCCCCc1cc(C(=O)c2cc(OC)c(OC)c(OC)c2)c(N)s1
IC50 (L1210): 1320 nM | IC50 (K562 [1]): 1490 nM

COc1ccccc1-c1cc(C(=O)c2cc(OC)c(OC)c(OC)c2)c(N)s1
IC50 (L1210): 9 nM | IC50 (K562 [1]): 7.75 nM

COc1cc(C(=O)c2cc(-c3ccc(Cl)cc3)sc2N)cc(OC)c1OC
IC50 (Tubulin): 980 nM | IC50 (L1210): 6.96 nM | IC50 (K562 [1]): 14.7 nM | inhibition (Tubulin (Bos taurus)): 68%

COc1cc(C(=O)c2cc(Br)sc2N)cc(OC)c1OC
IC50 (L1210): 4250 nM | IC50 (K562 [1]): 1680 nM

COc1cc(C(=O)c2ccsc2N)cc(OC)c1OC
IC50 (L1210): 3150 nM | IC50 (K562 [1]): 1270 nM

COc1cc(C(=O)c2c(-c3ccccc3)csc2N)cc(OC)c1OC
IC50 (L1210): > 10000 nM | IC50 (K562 [1]): > 10000 nM
